Measurements: BindingDB's records for doi:10.1021/jm049337s (Leiden/Amsterdam Center For Drug Research, 2005)

Tests used:
Adenosine receptor A1 [1] = target: T1, Adenosine receptor A1 (Homo sapiens, UniProt P30542); assay: Association constant for [3H]CCPA binding to Adenosine A1 receptor in the presence of compound; details: read-out: kon (M-1-s-1)
T1 sequence (P30542 whole entry): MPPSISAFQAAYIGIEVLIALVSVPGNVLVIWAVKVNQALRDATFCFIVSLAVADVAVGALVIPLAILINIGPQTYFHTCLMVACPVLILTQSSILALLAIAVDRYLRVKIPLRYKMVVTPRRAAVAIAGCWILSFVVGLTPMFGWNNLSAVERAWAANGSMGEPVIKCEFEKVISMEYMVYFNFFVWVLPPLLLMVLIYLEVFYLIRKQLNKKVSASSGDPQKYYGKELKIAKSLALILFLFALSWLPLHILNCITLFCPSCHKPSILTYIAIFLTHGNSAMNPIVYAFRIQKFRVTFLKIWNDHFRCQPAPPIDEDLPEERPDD
Procedure, shortened: (§1)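 Kinetics on membranes (30 µg) from CHO cells expressing recombinant human A1 receptors, using [3H]CCPA at 1 nM, with or without compound. Association was started by adding membranes to the radioligand. For dissociation, membranes were preloaded with radioligand for 60 min at 25 °C, then 100 µM 8-cyclopentyltheophylline was added. Bound ligand was separated by GF/B filtration and counted by scintillation; t1/2 and rate constants were derived.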

Adenosine receptor A1 [2] = target: T1, Adenosine receptor A1; assay: Dissociation constant for [3H]-CCPA binding to Adenosine A1 receptor in the presence of compound; procedure, shortened: as §1

c1ccc(-c2n/c(=N/C3CCCC3)sn2-c2ccccc2)cc1
kon (Adenosine receptor A1 [1]): 4.16e+06 M⁻¹ s⁻¹ | koff (Adenosine receptor A1 [2]): 0.001 s⁻¹
